Source: ChEMBL document CHEMBL1146087, “1,4-Benzodiazepines as inhibitors of respiratory syncytial virus” (J Med Chem, 2006)

Key:
[1] = Half life in Sprague-Dawley rat at 2 mg/kg, iv; format: ADME, organism-based; parameters: dose 2 mg/kg, route intravenous; settings: in vivo
[2] = system: Rattus norvegicus; experiment: Volume of distribution in Sprague-Dawley rat at 2 mg/kg, po; format: ADME, organism-based; parameters: dose 2 mg/kg, route oral; settings: in vivo
[3] = system: Respiratory syncytial virus; experiment: Antiviral activity against RSV Long in Hep2 cells by plaque assay; format: functional, organism-based; settings: human respiratory syncytial virus, HEp-2
[4] = system: Respiratory syncytial virus; experiment: Antiviral activity against RSV RSS in Hep2 cells by ELISA; format: functional, organism-based; settings: human respiratory syncytial virus, HEp-2
[5] = Apparent oral clearance in Sprague-Dawley rat at 2 mg/kg, po; format: ADME, organism-based; parameters: dose 2 mg/kg, route oral; settings: in vivo
[6] = system: Respiratory syncytial virus; experiment: Antiviral activity against RSV B in Hep2 cells by ELISA; format: functional, organism-based; settings: human respiratory syncytial virus, HEp-2
[7] = Volume of distribution in Sprague-Dawley rat at 2 mg/kg, iv; format: ADME, organism-based; parameters: dose 2 mg/kg, route intravenous; settings: in vivo, read-out: Vdss
[8] = Tmax in Sprague-Dawley rat at 2 mg/kg, po; format: ADME, organism-based; parameters: dose 2 mg/kg, route oral; settings: in vivo
[9] = system: Respiratory syncytial virus; experiment: Antiviral activity against RSV RSS in Hep2 cells by whole cell XTT assay; format: functional, organism-based; settings: human respiratory syncytial virus, HEp-2
Summary of the method: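 Primary whole-cell assay with XTT read-out of infected cells. Parallel cultures without virus were run to measure compound cytotoxicity. IC50 values were derived.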

[10] = Cmax in Sprague-Dawley rat at 2 mg/kg, iv; format: ADME, organism-based; parameters: dose 2 mg/kg, route intravenous; settings: in vivo
[11] = Tmax in Sprague-Dawley rat at 2 mg/kg, iv; format: ADME, organism-based; parameters: dose 2 mg/kg, route intravenous; settings: in vivo
[12] = Half life in Sprague-Dawley rat at 2 mg/kg, po; format: ADME, organism-based; parameters: dose 2 mg/kg, route oral; settings: in vivo
[13] = Cmax in Sprague-Dawley rat at 25 mg/kg, po; format: ADME, organism-based; parameters: dose 25 mg/kg, route oral; settings: in vivo
[14] = Half life in Sprague-Dawley rat at 25 mg/kg, po; format: ADME, organism-based; parameters: dose 25 mg/kg, route oral; settings: in vivo
[15] = system: Respiratory syncytial virus; experiment: Antiviral activity against RSV B in Hep2 cells by plaque assay; format: functional, organism-based; settings: human respiratory syncytial virus, HEp-2
[16] = system: HEp-2; experiment: Cytotoxicity against Hep2 cell at 50 uM; format: functional, cell-based; settings: Homo sapiens
Summary of the method: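 Run alongside the whole-cell antiviral XTT assay, without virus, to measure compound toxicity to the cells. The read-out is XTT.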

[17] = Apparent oral clearance in Sprague-Dawley rat at 25 mg/kg, po; format: ADME, organism-based; parameters: dose 25 mg/kg, route oral; settings: in vivo
[18] = Oral bioavailability in Sprague-Dawley rat at 2 mg/kg, po; format: ADME, organism-based; settings: in vivo
[19] = Tmax in Sprague-Dawley rat at 25 mg/kg, po; format: ADME, organism-based; parameters: dose 25 mg/kg, route oral; settings: in vivo
[20] = Clearance in Sprague-Dawley rat at 2 mg/kg, iv; format: ADME, organism-based; parameters: dose 2 mg/kg, route intravenous; settings: in vivo
[21] = Cmax in Sprague-Dawley rat at 2 mg/kg, po; format: ADME, organism-based; parameters: dose 2 mg/kg, route oral; settings: in vivo
[22] = system: Rattus norvegicus; experiment: Volume of distribution in Sprague-Dawley rat at 25 mg/kg, po; format: ADME, organism-based; parameters: dose 25 mg/kg, route oral; settings: in vivo
[23] = system: Respiratory syncytial virus; experiment: Antiviral activity against RSV Long in Hep2 cells by ELISA; format: functional, organism-based; settings: human respiratory syncytial virus, HEp-2
[24] = system: Respiratory syncytial virus; experiment: Antiviral activity against RSV RSS in Hep2 cells by plaque assay; format: functional, organism-based; settings: human respiratory syncytial virus, HEp-2

## CC(=O)NC1N=C(c2ccccc2)c2ccccc2NC1=O (centres undefined)
[1]
  half-life: 5 h
[2]
  Vdss: 4.2 L/kg
[3]
  IC50: 7.2 µM
[4]
  IC50: 9.3 µM
[5]
  CL/F: 0.294 L/h/kg
[6]
  IC50: 17.8 µM
[7]
  Vd: 2.2 L/kg
[8]
  Tmax: 2.6 h
[9]
  IC50: 8.6 µM
[10]
  Cmax: 2.4 µg/mL
[11]
  Tmax: 4.8 min
[12]
  half-life: 5.9 h
[13]
  Cmax: 7.93 µg/mL
[14]
  half-life: 4.4 h
[15]
  IC50: 3.6 µM
[16]
  Activity: Not toxic
[17]
  CL/F: 0.438 L/h/kg
[18]
  bioavailability: 77%
[19]
  Tmax: 1.5 h
[20]
  clearance: 0.318 L/h/kg
[21]
  Cmax: 0.616 µg/mL
[22]
  Vdss: 2.7 L/kg
[23]
  IC50: 17.6 µM
[24]
  IC50: 7.1 µM
